Data on one compound can be found in ChEMBL document CHEMBL5033998, “Discovery of DDO-2213 as a Potent and Orally Bioavailable Inhibitor of the WDR5-Mixed Lineage Leukemia 1 Protein-Protein Interaction for the Treatment of MLL Fusion Leukemia” (J Med Chem, 2021).

SMILES strings stand for the structures. Calls of active or inactive are those of the source. The rule behind the calls is not given here.

Data set [1] can be described thus: Metabolic stability in human liver microsomes assessed as half life at 1 uM in presence of NADPH by LC-MS/MS analysis. Type of data set: ADME, Microsome. Put shortly:
(§1)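 Compound at 1 μM preincubated 5 min at 37 °C with human or rat liver microsomes (0.7 mg/mL) in 100 mM PBS pH 7.4; reaction started with 1 mM NADPH.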
A general note: Liver microsomes are vesicles of endoplasmic reticulum, rich in cytochrome P450 enzymes.

In data set [2] the target is T1, Histone-lysine N-methyltransferase 2A (Homo sapiens, UniProt Q03164). Kind of data set: Inhibition of MLL1 (unknown origin) in human MV4-11 cells assessed as decrease in H3Kme2 level at 1 to 10 uM measured after 7 days by Western blot analysis. Type of data set: cell-based. Put shortly:
(§2)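 MV4-11 cells exposed to 1, 2.5, 5 and 10 μM; H3K4me1/me2/me3 assessed by Western blot with histone H3 as loading control. Blots blocked in 1% BSA 1 h, primary antibody overnight at 4 °C, DyLight 800 secondary 1 h at 37 °C, infrared imaging.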

For data set [3], the target named is T1, Histone-lysine N-methyltransferase 2A. The data set is described as follows: Inhibition of MLL1 (unknown origin) in human MV4-11 cells assessed as decrease in H3Kme1 level at 1 to 10 uM measured after 7 days by Western blot analysis. It is filed as cell-based. To be noted: dose 1-10 µM, time 7.0 day. The method, boiled down: as §2
The nature of data set [4]: Permeability of compound at pH 7.4 incubated for 4 hrs by PAMPA assay. Type of data set: ADME. The following applies: read-out: permeability. Put shortly: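 Double-sink PAMPA: compound diluted in pH 7.4 donor buffer, permeation through artificial membrane to acceptor over 4 h at 25 °C; donor and acceptor read by UV; mean ± SD of three independent experiments.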
A general note: PAMPA measures passive passage across an artificial lipid membrane.

Data set [5] has as its system MOLM-13. Kind of data set: Antiproliferative activity against human MOLM-13 cells assessed as cell viability incubated for 72 hrs by CCK8 assay. To be noted: MOLM-13, 72 h. It is filed as functional, cell-based. Put shortly:
(§3)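 Cells seeded at 3000–6000 per well, exposed to inhibitor at several concentrations for 72 h; viability read with CCK8 kit. MV4-11 and K562 grown in modified IMDM + 10% FBS, pen/strep; MOLM-13 in RPMI-1640 + 10% FBS; HUVEC in modified DMEM + 10% FBS; 37 °C, 5% CO2. IC50 as mean ± SD of three independent experiments.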

Data set [6] concerns K562. The data set is described as follows: Antiproliferative activity against human K562 cells assessed as cell viability incubated for 72 hrs by CCK8 assay. Type of data set: functional, cell-based. To be noted: K562, 72 h. The method, boiled down:
as §3
(Tetrazolium dyes change colour on reduction, which living cells bring about.)

For data set [7], the system named is HUVEC. The data set is described as follows: Antiproliferative activity against human HUVEC cells assessed as cell viability incubated for 72 hrs by CCK8 assay. It is filed as cell-based. The method, boiled down: as §3
In data set [8] the target is T2, N-lysine methyltransferase KMT5A (Homo sapiens, UniProt Q9NQR1).
T2 sequence (Q9NQR1 whole entry): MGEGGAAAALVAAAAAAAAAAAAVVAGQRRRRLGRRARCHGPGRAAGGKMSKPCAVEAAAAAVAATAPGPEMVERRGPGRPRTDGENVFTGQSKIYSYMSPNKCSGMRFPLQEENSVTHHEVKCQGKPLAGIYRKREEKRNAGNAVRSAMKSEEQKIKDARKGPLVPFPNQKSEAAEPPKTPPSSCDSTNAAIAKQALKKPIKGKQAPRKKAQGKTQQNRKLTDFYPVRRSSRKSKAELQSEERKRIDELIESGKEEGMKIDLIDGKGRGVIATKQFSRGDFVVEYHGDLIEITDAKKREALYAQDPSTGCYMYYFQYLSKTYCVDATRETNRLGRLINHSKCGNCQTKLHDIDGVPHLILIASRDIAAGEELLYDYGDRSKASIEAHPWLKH
Kind of data set: Inhibition of SET8 (unknown origin) assessed as effect on H4K20 methylation incubated for 30 mins by Alphascreen assay. The method, boiled down:
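AlphaScreen: enzyme, SAM and compound mixed in 10 mM PBS for 30 min at room temperature; acceptor beads and substrate antibody added, 30 min at room temperature, then streptavidin donor beads; read on AlphaScreen reader.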

A short description of data set [9]: Metabolic stability in rat liver microsomes assessed as clearance at 1 uM in presence of NADPH by LC-MS/MS analysis. It is filed as ADME, Microsome. The method, boiled down:
as §1

Data set [10] in a line: Half life in Sprague-Dawley rat at 2 mg/kg, iv measured upto 24 hrs by LC-MS/MS analysis. Type of data set: ADME, organism-based. To be noted: in vivo.
The nature of data set [11]: Cmax in Sprague-Dawley rat at 10 mg/kg, po measured upto 24 hrs by LC-MS/MS analysis. It is filed as ADME, organism-based. On the set-up: route oral, dose 10 mg/kg, time <=24. To be noted: in vivo. The method, boiled down:
(§4)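 Male SD rats, 6–8 weeks, 220 ± 30 g; single oral dose 10 mg/kg (n = 3). Plasma sampled at 0, 0.25, 0.5, 1, 2, 4, 6, 8 and 24 h, stored at −80 °C, quantified by LC-MS/MS; parameters reported as mean ± SEM.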

The nature of data set [12]: AUC (0 to t) in Sprague-Dawley rat at 10 mg/kg, po measured upto 24 hrs by LC-MS/MS analysis. Type of data set: ADME, organism-based. Further details: route oral, dose 10 mg/kg, time <=24. To be noted: in vivo. Put shortly:
as §4

Data set [13] is described as follows: AUC (0 to t) in Sprague-Dawley rat at 2 mg/kg, iv measured upto 24 hrs by LC-MS/MS analysis. It is filed as ADME, organism-based. Further details: route intravenous, dose 2 mg/kg, time <=24. The following applies: in vivo.
Data set [14] is described as follows: AUC (0 to infinity) in Sprague-Dawley rat at 10 mg/kg, po measured upto 24 hrs by LC-MS/MS analysis. It is filed as ADME, organism-based. Further details: route oral, dose 10 mg/kg, time <=24. The following applies: in vivo. The method, boiled down: as §4
Data set [15] can be described thus: MRT in Sprague-Dawley rat at 2 mg/kg, iv measured upto 24 hrs by LC-MS/MS analysis. Type of data set: ADME, organism-based. The following applies: in vivo.
Data set [16] relates to MV4-11. The data set is described as follows: Antitumor activity against human MV4-11 cells xenografted in Balb/c nude mouse assessed as tumor weight inhibition at 40 mg/kg, po administered daily for 21 days relative to control. The following applies: MV4-11, po, 504 h, time 21 day. Type of data set: functional. The method, boiled down: (§5)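 MV4-11 flank xenografts (~5 × 10^6 cells) in female BALB/c nude mice, 6 per group; daily oral dosing (40, 80, 120 mg/kg) or saline vehicle for 21 days, then tumors excised and weighed.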

A short description of data set [17]: Toxicity in Balb/c nude mouse xenografted with human MV4-11 cells assessed as body weight loss at 40 to 120 mg/kg, po administered daily for 21 days relative to control. It is filed as organism-based. To be noted: in vivo, 504 h. Put shortly: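 Nude BALB/c females bearing MV4-11 xenografts, dosed orally each day for 21 days at 40, 80 or 120 mg/kg, saline vehicle controls (6 mice/group); body weight recorded every other day.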

Data set [18] relates to MV4-11. The data set is described as follows: Antitumor activity against human MV4-11 cells xenografted in Balb/c nude mouse assessed as tumor weight inhibition at 80 mg/kg, po administered daily for 21 days relative to control. Type of data set: functional. The following applies: MV4-11, po, 504 h. Put shortly: as §5
The target in data set [19] is T1, Histone-lysine N-methyltransferase 2A. The data set is described as follows: Inhibition of MLL1 (unknown origin) in human MV4-11 cells assessed as decrease in Hoxa9 mRNA level at 1 to 10 uM measured after 7 days by RT-PCR analysis. To be noted: dose 1-10 µM, time 7.0 day.
Data set [20] shares this target. The data set is described as follows: Inhibition of MLL1 (unknown origin) histone methyltransferase activity assessed as inhibition of H3K4 methylation incubated for 30 mins by chemiluminescence assay.

T1 sequence (Q03164 1-2718 limits assumed): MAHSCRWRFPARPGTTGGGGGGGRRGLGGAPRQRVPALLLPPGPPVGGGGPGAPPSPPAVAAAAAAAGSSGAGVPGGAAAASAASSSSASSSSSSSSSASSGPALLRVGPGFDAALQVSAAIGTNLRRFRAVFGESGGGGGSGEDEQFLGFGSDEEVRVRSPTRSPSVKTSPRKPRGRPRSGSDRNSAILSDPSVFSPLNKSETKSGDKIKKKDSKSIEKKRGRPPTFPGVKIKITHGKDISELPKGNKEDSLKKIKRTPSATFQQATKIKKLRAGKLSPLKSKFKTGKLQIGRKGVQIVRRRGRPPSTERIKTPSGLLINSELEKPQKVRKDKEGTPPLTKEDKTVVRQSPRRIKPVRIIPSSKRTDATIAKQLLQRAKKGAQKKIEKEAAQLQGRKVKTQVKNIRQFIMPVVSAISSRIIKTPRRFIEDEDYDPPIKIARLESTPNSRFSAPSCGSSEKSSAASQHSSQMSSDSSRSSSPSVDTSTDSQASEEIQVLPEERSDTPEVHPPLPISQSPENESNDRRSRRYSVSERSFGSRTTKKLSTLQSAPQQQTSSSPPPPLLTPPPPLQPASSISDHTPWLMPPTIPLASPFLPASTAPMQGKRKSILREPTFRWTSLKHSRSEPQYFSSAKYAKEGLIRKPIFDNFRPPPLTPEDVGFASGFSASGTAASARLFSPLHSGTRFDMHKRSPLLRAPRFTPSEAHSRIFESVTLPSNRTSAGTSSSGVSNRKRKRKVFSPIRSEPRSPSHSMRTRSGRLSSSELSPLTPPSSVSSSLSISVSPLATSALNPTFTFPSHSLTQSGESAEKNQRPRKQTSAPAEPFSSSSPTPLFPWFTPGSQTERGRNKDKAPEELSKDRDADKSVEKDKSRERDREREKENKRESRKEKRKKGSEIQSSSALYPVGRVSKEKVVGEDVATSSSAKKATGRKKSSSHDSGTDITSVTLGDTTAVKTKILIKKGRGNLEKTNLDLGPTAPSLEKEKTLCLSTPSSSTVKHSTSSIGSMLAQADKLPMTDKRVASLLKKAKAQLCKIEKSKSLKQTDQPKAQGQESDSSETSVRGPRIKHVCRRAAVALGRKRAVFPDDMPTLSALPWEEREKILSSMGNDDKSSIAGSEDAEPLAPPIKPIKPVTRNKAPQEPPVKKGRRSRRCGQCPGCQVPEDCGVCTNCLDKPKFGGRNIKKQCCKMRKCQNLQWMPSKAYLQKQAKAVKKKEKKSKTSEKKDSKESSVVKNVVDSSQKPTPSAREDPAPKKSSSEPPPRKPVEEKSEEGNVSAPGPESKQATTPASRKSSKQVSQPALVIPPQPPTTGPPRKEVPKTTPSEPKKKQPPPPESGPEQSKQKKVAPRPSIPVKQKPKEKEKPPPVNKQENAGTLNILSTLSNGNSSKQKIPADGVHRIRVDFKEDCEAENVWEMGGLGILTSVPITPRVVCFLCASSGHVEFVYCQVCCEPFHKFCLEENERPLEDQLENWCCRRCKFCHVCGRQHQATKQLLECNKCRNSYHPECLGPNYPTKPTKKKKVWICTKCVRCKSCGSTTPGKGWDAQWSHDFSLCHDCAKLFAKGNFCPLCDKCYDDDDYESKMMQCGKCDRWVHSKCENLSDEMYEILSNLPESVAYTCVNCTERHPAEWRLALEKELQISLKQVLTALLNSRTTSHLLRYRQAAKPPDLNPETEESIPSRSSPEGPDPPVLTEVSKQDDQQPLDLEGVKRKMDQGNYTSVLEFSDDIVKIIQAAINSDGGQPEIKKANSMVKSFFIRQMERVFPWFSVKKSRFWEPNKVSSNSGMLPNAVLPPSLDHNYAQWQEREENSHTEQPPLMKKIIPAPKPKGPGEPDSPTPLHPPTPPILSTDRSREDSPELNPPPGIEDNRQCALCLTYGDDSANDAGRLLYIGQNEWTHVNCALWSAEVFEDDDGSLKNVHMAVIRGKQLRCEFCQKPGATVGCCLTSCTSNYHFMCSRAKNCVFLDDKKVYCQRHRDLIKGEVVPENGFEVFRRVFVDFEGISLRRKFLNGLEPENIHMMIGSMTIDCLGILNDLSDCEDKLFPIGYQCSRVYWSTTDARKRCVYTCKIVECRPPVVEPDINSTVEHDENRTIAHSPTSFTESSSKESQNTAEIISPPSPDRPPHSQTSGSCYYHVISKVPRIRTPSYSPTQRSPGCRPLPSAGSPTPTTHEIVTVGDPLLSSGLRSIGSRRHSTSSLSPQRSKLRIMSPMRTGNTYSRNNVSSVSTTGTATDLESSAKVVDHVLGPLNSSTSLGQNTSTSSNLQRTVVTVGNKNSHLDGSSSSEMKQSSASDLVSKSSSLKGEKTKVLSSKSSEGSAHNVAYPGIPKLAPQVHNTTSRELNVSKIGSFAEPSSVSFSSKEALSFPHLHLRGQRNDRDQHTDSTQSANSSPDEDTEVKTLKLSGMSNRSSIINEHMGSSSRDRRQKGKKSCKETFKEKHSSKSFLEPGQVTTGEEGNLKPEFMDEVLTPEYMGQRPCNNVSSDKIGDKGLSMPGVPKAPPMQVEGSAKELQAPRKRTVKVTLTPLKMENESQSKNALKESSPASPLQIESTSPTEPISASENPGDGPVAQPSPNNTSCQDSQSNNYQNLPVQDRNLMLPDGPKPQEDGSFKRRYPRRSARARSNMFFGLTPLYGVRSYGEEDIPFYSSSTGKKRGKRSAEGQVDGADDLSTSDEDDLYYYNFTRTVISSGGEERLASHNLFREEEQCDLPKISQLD
T1 sequence (Q03164 2719-3969 limits assumed): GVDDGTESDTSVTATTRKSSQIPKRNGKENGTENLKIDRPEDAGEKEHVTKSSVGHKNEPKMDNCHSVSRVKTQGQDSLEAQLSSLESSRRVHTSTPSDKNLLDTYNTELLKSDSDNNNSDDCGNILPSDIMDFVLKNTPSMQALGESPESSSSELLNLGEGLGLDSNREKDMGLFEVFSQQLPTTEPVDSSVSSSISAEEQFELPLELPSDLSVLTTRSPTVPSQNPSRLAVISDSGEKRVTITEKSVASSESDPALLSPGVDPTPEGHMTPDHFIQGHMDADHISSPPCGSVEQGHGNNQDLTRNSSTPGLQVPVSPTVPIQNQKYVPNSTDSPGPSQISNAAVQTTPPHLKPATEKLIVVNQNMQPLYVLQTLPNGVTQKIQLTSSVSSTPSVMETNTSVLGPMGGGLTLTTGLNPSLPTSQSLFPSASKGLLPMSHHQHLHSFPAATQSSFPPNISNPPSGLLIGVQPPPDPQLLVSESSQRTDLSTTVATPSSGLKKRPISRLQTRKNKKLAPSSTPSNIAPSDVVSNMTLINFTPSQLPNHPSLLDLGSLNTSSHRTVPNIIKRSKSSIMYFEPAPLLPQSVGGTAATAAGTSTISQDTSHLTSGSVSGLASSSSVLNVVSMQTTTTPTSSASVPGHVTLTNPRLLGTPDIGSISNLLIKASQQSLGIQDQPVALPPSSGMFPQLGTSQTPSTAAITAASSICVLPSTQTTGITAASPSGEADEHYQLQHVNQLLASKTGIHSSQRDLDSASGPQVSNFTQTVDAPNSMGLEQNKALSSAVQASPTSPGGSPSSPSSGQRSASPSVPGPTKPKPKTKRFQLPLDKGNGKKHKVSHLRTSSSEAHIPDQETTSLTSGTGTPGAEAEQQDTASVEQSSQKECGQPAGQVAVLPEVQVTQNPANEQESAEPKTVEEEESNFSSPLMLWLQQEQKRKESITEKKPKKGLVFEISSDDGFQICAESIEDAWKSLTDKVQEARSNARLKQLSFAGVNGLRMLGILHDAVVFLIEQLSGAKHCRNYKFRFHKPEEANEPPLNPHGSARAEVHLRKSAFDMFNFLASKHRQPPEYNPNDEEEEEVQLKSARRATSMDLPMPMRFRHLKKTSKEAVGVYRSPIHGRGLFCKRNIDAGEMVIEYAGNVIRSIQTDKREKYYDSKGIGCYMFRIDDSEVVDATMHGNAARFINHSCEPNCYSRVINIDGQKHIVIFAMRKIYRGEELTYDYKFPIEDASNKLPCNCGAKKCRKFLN

One may read the half-life as how long it takes for the measured level to halve. As usually defined, the IC50 is the concentration needed to halve the response being measured. One may read the Cmax as the peak of the concentration-time curve. One may read the AUC(0-t) as the area under the concentration-time curve up to a stated or last time point. High values mean more exposure, low ones less exposure. A word on the AUC(0-inf): it is total exposure, with the tail of the curve extrapolated. High values mean more exposure, low ones less exposure. Usually MRT stands for the average time that molecules of a dose stay in the body. One may read the inhibition in vivo as the share of the control response that was lost under treatment. As for `CN1CCN(c2cc(F)c(-c3ccc(C(=O)N(C)C)cc3)cc2Nc2ncnc(Cl)c2N)CC1`, the half-life at 1 µM in [1] was 70 min. Besides, the inhibition result in data set [2] was “Active”. For the same compound, the inhibition result in data set [3] and in data set [19] was “Dose-Dependent Effect” in each case. In [4], the Papp at 4 h is 20.2 ×10⁻⁶ cm/s. Further, the IC50 was 13.1 µM in data set [5]; > 100 µM in data set [6]; > 100 µM in data set [7]; > 100 µM in data set [8]; 780 nM in data set [20]. Further, the CLH in data set [9] was 15 µL/min/mg. This compound also had a half-life in data set [10] of 102 min. The compound also registered a Cmax in [11] of 159 ng/mL. The AUC(0-t) at 24 h turned out to be 1320 ng·h/mL in [12] and 411 ng·h/mL in [13]. This compound yielded an AUC(0-inf) in data set [14] of 1740 ng·h/mL. For the same compound, in data set [15], the MRT was 1.18 h. Further, the inhibition in vivo at 40 mg/kg in data set [16] is 36.4%. For the same compound, the Activity result in data set [17] was “Non-Toxic”. Moreover, the inhibition in vivo at 80 mg/kg in data set [18] was found to be 51.6%.
